UPR CHOP act: apoptotic UPR (CHOP) activation. CHO-CHOP luciferase reporter, luminescence; percent of tunicamycin response over DMSO baseline. activation, % at 10 µM. hit rate 0.34% among 330,000;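 active means at 10 µM dose, activation of 40% or more, normalized to positive control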
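measured by = luciferase luminescence | assay system = CHO-CHOP cells, stable luciferase reporter of PERK-eIF2a-CHOP signalling | amount = 500 reporter cells seeded per well | timing = 6 h compound exposure at 37 °C after overnight seeding | controls = positive tunicamycin 10 µg/mL, negative DMSO alone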
PvdQ acylase: blocks Pseudomonas aeruginosa PvdQ acylase activity; purified PvdQ acylase, fluorescence plate reader; inhibition, % at 10 µM; hit rate 0.063% among 340,000; AID 488965; in the data active means inhibition above about 30%, passing the limit was not always enough
CHOP inh: inhibitors of CHOP induction in ER stress response; inhibition, % at 10 µM; CHO-K1 CHOP-promoter luciferase, tunicamycin-induced, 15-18 h; hit rate 3.8% among 220,000;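 active means compounds that reduced the stress-induced luciferase reporter signal by more than about 70% of percent inhibition, limit read from the data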
XBP1 UPR activ: activators of adaptive arm of unfolded protein response (XBP1); CHO-XBP1 luciferase reporter, IRE1-XBP1 UPR activation, luminescence; percent of tunicamycin response, DMSO as zero; activation, % at 20 µM; hit rate 0.33% among 330,000;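 active means versus positive control, 20 µM dose yields 30% or more activation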
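Test system: CHO-XBP1 luciferase reporter cells | Buffer or medium: Serum-containing F12 medium, 10% FBS | Schedule: 6 h compound exposure at 37 °C, 5% CO2 | Detection: Steady-Glo luciferase glow luminescence, 10 min after reagent addition | Read-out basis: Activation, % of tunicamycin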
Each line names hits and unclear results; the compound was inactive in the other large screens. Only a selection was taken, and hits are over-represented in it overall.

O=C(O)c1ccc(Cl)c(S(=O)(=O)Nc2ccccc2Cc2ccccc2)c1	none (no result: CHOP inh)
CC(C)(C)c1ccc(C(=O)N2CCCC2c2cccs2)cc1 (centres undefined)	none (no result: CHOP inh)
C/C(CC1CC(C)OC1=O)=N\NC(N)=S (centres undefined)	none
COc1ccc(C(C#N)c2nc3ccccc3nc2Cl)cc1 (centres undefined)	none (no result: CHOP inh)
CCOc1ccc(-c2nnc(SCC(=O)Nc3cc(C)on3)o2)cc1	CHOP inh 77.3
CCOC(=O)c1ccc2nc(Nc3nc4ccc(F)cc4s3)sc2c1	CHOP inh 89.7
CCOC(=O)c1sc(NC(=O)c2ccc(S(=O)(=O)N3CCCCC3)cc2)nc1-c1ccccc1	CHOP inh 84.4
O=C1c2cccc3cccc(c23)C(=O)N1/N=C/c1ccc(O)cc1O	CHOP inh 70.2
COc1ccc(-c2cc(C3CCN(c4cc(Cl)nc(N)n4)CC3)[nH]n2)cc1	CHOP inh 73
O=C(c1ccccc1Nc1ccc(SC(F)F)cc1)N1CCCCCC1	CHOP inh 86.5
CN(C)/C=C1/Sc2ccccc2C1=O	none
COc1cccc(/C=N/NC(=O)c2ccc([N+](=O)[O-])cc2Cl)c1O	CHOP inh 70
Cc1ccc(N=C2NC(=O)/C(=C/c3cn(C)c4ccccc34)S2)cc1C	CHOP inh 75.5 (no result: UPR CHOP act, XBP1 UPR activ)
NS(=O)(=O)c1ccc(N2N=C(c3ccccc3)CC2c2cccc(F)c2)cc1 (centres undefined)	CHOP inh 83.0 (no result: UPR CHOP act, XBP1 UPR activ)
CN(C)CCCOc1cccc(Oc2ccccc2)c1	none
CC(=O)Nc1ccc(NC(=O)COC(=O)CCc2nc3ccccc3s2)cc1	none
CN(C)c1ccc(NC(=O)C(=O)NCCOc2ccccc2)cc1	CHOP inh 70
O=S(=O)(c1ccc(Br)s1)N1CCN(CCOc2ccccc2)CC1	none (no result: CHOP inh)
O=c1[nH]c(=O)n(C2OC(CO)C(O)C2O)cc1N1CCOCC1 (centres undefined)	none (no result: UPR CHOP act, CHOP inh, XBP1 UPR activ)
Cc1ccc(NC(=O)CCSc2nnc(-c3ccco3)o2)cc1	none
COc1cccc(C2=NN(C(=O)c3cccs3)C(O)(C(F)(F)F)C2)c1 (centres undefined)	CHOP inh 75
COc1ccc(/C=N/NC(=O)c2ccc(Cl)cc2)cc1Cn1cc(Cl)cn1	CHOP inh 85.7
CC(C)(C)C(=O)/C(=C/c1ccncc1)n1cncn1	CHOP inh 84.6
Cc1oc(-c2ccccc2F)nc1CS(=O)(=O)CC(=O)N1CCOCC1	none
CCCNC(=O)COC(=O)c1ccccc1OCC(=O)Nc1ccc(Br)cc1	CHOP inh 80.0
CS(=O)(=O)N(CC(=O)N1CCN(c2ccccc2F)CC1)C1CCCCC1	none
O=c1ccc2cc(S(=O)(=O)N3CCN(c4cc(Cl)ccc4Cl)CC3)ccc2o1	CHOP inh 70.5
Nc1ccc(-c2nnnn2-c2ccc(N)cc2)cc1	none (no result: CHOP inh)
O=C(CNS(=O)(=O)c1ccc(F)cc1)N1CCN(c2ccccc2)CC1	CHOP inh 80.2
N#Cc1c(C(F)(F)F)cc(C2CC2)nc1N1CCCC1	CHOP inh 83.1
CC(C)CC(NC(=O)C(CC(C)C)NC(=O)C(Cc1ccc(OCc2ccccc2)cc1)NC(=O)OC(C)(C)C)C(N)=O (centres undefined)	CHOP inh 94
Cc1cccc(NC(=O)NC2CCCc3ccccc32)c1 (centres undefined)	none (no result: CHOP inh)
COc1ccc(/C=N/NC(=O)c2ccc3c(c2)OCO3)c(C(=O)O)c1OC	none (no result: CHOP inh)
Cn1c(=O)c(C(=O)CN2CCCc3ccccc32)c(N)n(Cc2ccccc2)c1=O	CHOP inh 76.7
COc1ccc2c(c1)c1nc3ccccc3nc1n2CC(=O)OC(C)C	CHOP inh 93.9
O=S1(=O)CCC(NC(=S)N2CCCCC2)C1 (centres undefined)	none
CC1CCc2nc(NC(=O)C3COc4ccccc4O3)sc2C1 (centres undefined)	CHOP inh 78.5
CCC(=O)NCCn1c(C)cc2ccccc21	none
COc1cc(-c2cc(C(=O)Nc3ccc(S(=O)(=O)NCc4ccco4)cc3)c3ccccc3n2)cc(OC)c1OC	CHOP inh 78.7

Source: PubChem BioAssay
